Series [1] in a line: Antiviral activity against Human coronavirus 229E infected in human embryonic lung fibroblast cells assessed as reduction in virus-induced cytopathic effect incubated for 5 days by MTS cell viability assay. The following applies: 120 h. Type of series: functional, cell-based. Summed up:
(§1)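 Confluent HEL cell cultures given serial compound dilutions together with HCoV-229E at MOI 100 and held 5 days at 35 °C. Virus-induced CPE was scored by microscopy. MTS reagent was then added and absorbance at 490 nm read 24 h later. EC50 was taken from the MTS or microscopic read-out and CC50 from MTS. SI = CC50/EC50, both by MTS. Mean ± SEM of three independent experiments.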
A general note: Damage to the host cells serves as the signal in cytopathic effect assays.

Series [2] has as its system Human respirovirus 3. The series is described as follows: Antiviral activity against Parainfluenza-3 virus. Type of series: functional, organism-based.
In series [3] the test system is Human immunodeficiency virus. The series is described as follows: Antiviral activity against HIV. It counts as functional, organism-based.
In series [4] the test system is Yellow fever virus. Kind of series: Antiviral activity against Yellow fever virus. It counts as functional, organism-based.
In series [5] the test system is Herpes simplex virus unknown type. Kind of series: Antiviral activity against Herpes simplex virus. It counts as functional.
A short description of series [6]: Selectivity index, ratio of CC50 for cytotoxicity against mock-infected human embryonic lung fibroblast cells incubated for 5 days by MTS assay to EC50 for antiviral activity against Human coronavirus 229E infected in human embryonic lung fibroblast cells assessed as reduction in virus-induced cytopathic effect incubated for 5 days by MTS cell viability assay. To be noted: time 5 day, read-out: Ratio CC50/EC50. It counts as toxicity, cell-based. Summed up:
as §1
In general terms: Tetrazolium dyes change colour on reduction, which living cells bring about.

The subject of series [7] is SARS-CoV-2. The series is described as follows: Antiviral activity against SARS-CoV-2 infected in eGFP expressing Vero E6 cells assessed as reduction in virus-induced cytopathic effect cells pretreated for 24 hrs measure after 4 days post infection by MTS cell viability assay. It counts as functional, organism-based. The following applies: Severe acute respiratory syndrome coronavirus 2.

Series [8] has as its system Punta Toro virus. Kind of series: Antiviral activity against Punta Toro virus. It counts as functional, organism-based.
Series [9] has as its system Human adenovirus 2. Kind of series: Antiviral activity against Adenovirus. It counts as functional.
Series [10] is described as follows: Antiviral activity against Human coronavirus 229E infected in human embryonic lung fibroblast cells assessed as reduction in virus-induced cytopathic effect incubated for 5 days by microscopy. Type of series: functional, cell-based. To be noted: 120 h. Summed up: as §1
Series [11] relates to Influenza A virus. The series is described as follows: Antiviral activity against Influenza virus. It counts as functional.
Series [12] deals with Vesicular stomatitis virus. Kind of series: Antiviral activity against Vesicular stomatitis virus. It counts as functional, organism-based.
Series [13] can be described thus: Cytotoxicity against mock-infected human embryonic lung fibroblast cells incubated for 5 days by MTS assay. It counts as cell-based. To be noted: time 5 day. Summed up:
as §1

Series [14] has as its system Sindbis virus. The series is described as follows: Antiviral activity against Sindbis virus. It counts as functional, organism-based.
Series [15] concerns Respiratory syncytial virus. The series is described as follows: Antiviral activity against Respiratory syncytial virus. Type of series: functional, organism-based.
In series [16] the test system is Coxsackievirus B4. Kind of series: Antiviral activity against Coxsackie B4 virus. It counts as functional, organism-based.
For series [17], the system named is Reovirus sp. The series is described as follows: Antiviral activity against Reovirus-1. Type of series: functional, organism-based.
Series [18] deals with Vaccinia virus. Kind of series: Antiviral activity against Vaccinia virus. Type of series: functional, organism-based. The following applies: Orthopoxvirus vaccinia.
In series [19] the test system is Fibroblast. The series is described as follows: Inhibition of nsp15 T66I drug-resistant mutant in Human coronavirus 229E infected in human embryonic lung fibroblast cells assessed as reduction in virus yield. It counts as cell-based. Summed up:
(§2)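 Virus yield assay in confluent HEL cells. Serial compound dilutions were added, and cells were infected at MOI 100 with wild-type, EndoU-deficient (H250A nsp15) or passage-selected (K60R or T66I nsp15) HCoV-229E. After 4 h at 35 °C, the inoculum was removed and compound re-added. Supernatant was lysed at 3 days p.i. and N-gene RNA copies measured by one-step RT-qPCR. Results are fold reduction versus the no-compound control, from three independent experiments.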

The subject of series [20] is Fibroblast. Kind of series: Inhibition of nsp15 K60R drug-resistant mutant in Human coronavirus 229E infected in human embryonic lung fibroblast cells assessed as reduction in virus yield. Type of series: cell-based. Summed up: as §2
The target in series [21] is Replicase polyprotein 1ab (Human coronavirus 229E) (UniProt P0C6X1). Kind of series: Inhibition of nsp15 in Human coronavirus 229E infected in human embryonic lung fibroblast cells assessed as reduction in viral RNA synthesis at early stage of RNA synthesis at 15 uM treated 6 hrs post infection by RT-qPCR based time-of-addition assay. Type of series: cell-based. Summed up:
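Confluent HEL cells infected with HCoV-229E (MOI 100). Compound at 15 μM was added at -0.5 to 8 h p.i. At 16 h p.i. cells were washed with ice-cold PBS and lysed on ice, then heated 10 min at 75 °C and DNase-treated. Viral RNA was measured by one-step RT-qPCR against the N gene, using a plasmid standard for absolute copies. Values are relative to the no-compound virus control, from two independent experiments.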
A general note: Quantitative PCR measures a nucleic acid by following its amplification.

For series [22] the target is unchanged. Kind of series: Inhibition of nsp15 in wild type Human coronavirus 229E infected in human embryonic lung fibroblast cells assessed as reduction in virus yield. Type of series: cell-based. Summed up: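 Confluent HEL cells (or semiconfluent 16HBE) with serial compound dilutions, infected with wild-type HCoV-229E at MOI 100. After 4 h at 35 °C the inoculum was removed and compound re-added. Supernatants were taken at 3 days p.i., lysed, and heated 10 min at 75 °C. Three independent experiments.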

Series [23] can be described thus: Antiviral activity against Human coronavirus 229E harboring reverse engineered EndoU-deficient H250A mutant infected in human embryonic lung fibroblast cells assessed as fold reduction in virus yield measured up to 40 uM. Type of series: functional. The following applies: dose microM <=40. Summed up:
as §2

The target in series [24] is Replicase polyprotein 1ab (Human coronavirus 229E) (UniProt P0C6X1). The series is described as follows: Inhibition of nsp15 in Human coronavirus 229E infected in human embryonic lung fibroblast cells assessed as reduction in viral RNA synthesis at early stage of RNA synthesis at 6.3 uM treated 6 hrs post infection by RT-qPCR based time-of-addition assay. It counts as cell-based.

pEC50: −log10 of the molar value. Activity calls are given as the source filed them. The calls are words filed in the database; no cut-off is given here.

For the molecule `CC(C)[C@@H]1CC[C@]2(C(=O)O)CC[C@]3(C)[C@H](CC[C@@H]4[C@@]5(C)Cc6nnn([C@@H](C)c7ccccc7)c6C(C)(C)[C@@H]5CC[C@]43C)[C@@H]12`, the figures for the pEC50 in series [1] and in [10] were 4.89 and 5.21, respectively. Moreover, the outcome in [2], in series [3], in [4], in series [5], in [8] and in [9] was inactive. For the same molecule, the outcome in series [11], in series [12], in series [14], in series [15], in series [16] and in series [17] was inactive. Besides, the outcome in series [18] was inactive. Also, in [6], the selectivity ratio at 120 h is over 7.6. The outcome in series [7] was Active. Besides, in series [13], the CC50 at 120 h is over 99 µM.

Turning to `N#C[C@@]1(c2ccc3c(N)ncnn23)O[C@H](CO)[C@@H](O)[C@H]1O` [GS-441524], the result in series [19] was Active. Also, the results for the pEC50 in series [1] and in series [10] were 5.64 and 5.49, respectively. Moreover, in series [6], the selectivity ratio at 120 h is over 44. The molecule also had a CC50 at 120 h in series [13] of over 100 µM. The EC99 in series [20] was over 40 µM.

On to `C=C(C)[C@@H]1CC[C@]2(C(=O)O)CC[C@]3(C)[C@H](CC[C@@H]4[C@@]5(C)Cc6nnn([C@@H](C)c7ccccc7)c6C(C)(C)[C@@H]5CC[C@]43C)[C@@H]12`, for which the result in [19], in [2], in series [3], in series [4], in [5] and in series [8] was inactive. The result in [9], in [11], in series [12], in [14], in series [15] and in [16] was inactive. Also, the result in [17] and in series [18] was inactive. Moreover, the result in [21] and in series [7] was Active. Further, the results for the fold change (FC) in [22] and in series [23] were 1480 and 23, respectively. The values for the pEC50 in series [1] and in series [10] were 6.19 and 6.22, respectively. Also, in series [6], the selectivity ratio at 120 h was 76. Further, in [13], the CC50 at 120 h is 49 µM. For the same molecule, the EC99 in series [20] is 2.9 µM.

Consider `CO/C1=C\C(C)=C\[C@@H](C)[C@@H](O)[C@@H](C)C/C(C)=C/C=C/[C@H](OC)[C@@H]([C@@H](C)[C@@H](O)[C@H](C)[C@@]2(O)C[C@@H](O)[C@H](C)[C@@H](C(C)C)O2)OC1=O`, for which, in [24], the result was Active.

Regarding `C=C(C)[C@@H]1CC[C@]2(C(=O)O)CC[C@]3(C)[C@H](CC[C@@H]4[C@@]5(C)Cc6nnn(Cc7ccc(F)cc7)c6C(C)(C)[C@@H]5CC[C@]43C)[C@@H]12`, the pEC50 in series [1] is 5.66; in series [10], 6.06. In addition, the result in [2], in series [3], in series [4], in series [5], in series [8] and in series [9] was inactive. Moreover, the outcome in series [11], in series [12], in series [14], in series [15], in series [16] and in [17] was inactive. Besides, the result in series [18] was inactive. The selectivity ratio at 120 h in series [6] was 4. This molecule also registered a CC50 at 120 h in series [13] of 9.3 µM.

Usually pEC50 stands for the EC50 on a negative log10 scale, so that one unit is a factor of ten. In general, CC50 refers to the concentration at which the toxic effect on the cells reaches its halfway point. As usually defined, the EC99 is the concentration needed for an effect of 99%.

The values above are taken from ChEMBL document CHEMBL4808183, “Betulonic Acid Derivatives Interfering with Human Coronavirus 229E Replication via the nsp15 Endoribonuclease” (J Med Chem, 2021).
